High-throughput results: PubChem BioAssay, several laboratories
CYP2C19 inh = human CYP2C19 inhibition | P33261 | CYP2C19 Supersomes, luciferin-H EGE luminescence, 30 min | inhibition, % at 5 µM | hit rate 21% among 96,000 | AID 778;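 active means CYP2C19 inhibition above a set limit at 5 µM in the primary screen, cut at about 50% in these data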;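 further: plate controls were negative control wells for no effect and 2.5 mM tranylcypromine positive control for full effect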
Target sequence (P33261 whole entry, looked up): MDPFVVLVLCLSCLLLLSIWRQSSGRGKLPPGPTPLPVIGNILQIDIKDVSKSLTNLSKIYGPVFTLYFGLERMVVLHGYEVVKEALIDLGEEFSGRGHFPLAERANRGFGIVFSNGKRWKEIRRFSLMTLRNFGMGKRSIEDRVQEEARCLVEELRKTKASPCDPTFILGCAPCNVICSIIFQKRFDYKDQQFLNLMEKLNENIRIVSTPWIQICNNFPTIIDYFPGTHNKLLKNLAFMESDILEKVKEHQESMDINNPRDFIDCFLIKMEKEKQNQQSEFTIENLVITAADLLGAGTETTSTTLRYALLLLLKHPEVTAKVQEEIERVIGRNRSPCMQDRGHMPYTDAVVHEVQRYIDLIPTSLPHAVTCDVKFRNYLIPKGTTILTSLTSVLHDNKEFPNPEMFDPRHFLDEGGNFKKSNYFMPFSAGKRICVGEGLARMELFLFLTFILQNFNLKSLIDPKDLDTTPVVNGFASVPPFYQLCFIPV
Rev-RRE block = disrupts HIV-1 Rev binding to RRE RNA | inhibition, % at 8 µM | Rev peptide-RRE RNA binding, FRET | P05866 | hit rate 0.79% among 97,000;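 active means inhibition above the screen-wide mean plus 3 SD, cut at about 35% in these data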;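 further: 0% = median DMSO wells and 100% = median Neomycin B control wells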
Target sequence (P05866 whole entry, looked up): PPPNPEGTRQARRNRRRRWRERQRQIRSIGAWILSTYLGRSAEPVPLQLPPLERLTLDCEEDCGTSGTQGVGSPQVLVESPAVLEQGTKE
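Assay system: labelled RRE RNA duplex and labelled Rev peptide / Medium: HEPES pH 7.5 salt buffer with EDTA / Reagent: labelled Rev peptide / Schedule: 5 + 15 min at 25 °C / Signal: FRET, excitation 480 nm, emission 540 nm donor and 671 nm acceptor / Benchmarks: DMSO and neomycin B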
CYP2C9 inh = inhibitors of human CYP2C9; inhibition, % at 5 µM; hit rate 20% among 96,000; CYP2C9 Supersomes, luciferin-H conversion, luminescence; P11712;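 active means blocking of liver enzyme CYP2C9 beyond about 50% at 5 µM, limit read from the data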
CYP2C9 act = CYP2C9 (human) activation; P11712; recombinant CYP2C9, luciferin-H conversion, luminescence; hits give high values; factor 1 = untreated enzyme, 0 = blocked; activation factor at 5 µM; hit rate 1.4% among 96,000; AID 1024;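 active means activation factor of 2 or more for CYP2C9 at a 5 µM dose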;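 further: 0 = sulfaphenazole-blocked wells and 1 = vehicle-only wells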
CYP2C19 act = cytochrome P450 2C19 (human) activation. recombinant CYP2C19, luciferin-H EGE luminescence; hits give high values; 0 = fully inhibited enzyme, 1 = untreated enzyme. activation factor at 5 µM. 96,000 tested, under 10 active. P33261;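 active means activation factor of at least 2 at 5 µM in the primary screen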;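 further: 0 = wells with 2.5 mM tranylcypromine and 1 = vehicle-only wells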
Cav3 T inh = inhibitors of human Cav3.2 T-type calcium channel; O95180; Cav3.2-expressing cells, Fluo-4 calcium fluorescence FDSS; hits give low values; B-score at 10 µM; hit rate 4% among 100,000; AID 449739;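 active means single-dose well whose peak fluorescence ratio is a statistical outlier from its plate by either plate-standardised score or position-corrected B-score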
Active calls of the source: *. In the library only some 27% were active in any assay of this set; here they are far more common.

CCOC(=O)C1=C(CC)Nc2ccccc2N=C1NC(=O)c1cc(S(=O)(=O)N(C)C)ccc1Cl was read as CYP2C19 inh -2, Rev-RRE block 12, CYP2C9 inh 68*, CYP2C9 act 0.3, CYP2C19 act 1 and Cav3 T inh 0.066.
Screening CCc1ccc(NC(=O)N(Cc2ccco2)C(C)c2cccs2)cc1 (stereo unspecified) returned CYP2C19 inh 24, Rev-RRE block 13, CYP2C9 inh 42, CYP2C9 act 0.6, CYP2C19 act 0.8 and Cav3 T inh -2.6.
`CC(=O)Nc1ccc(Oc2cc(C#N)c(C#N)cc2N2CCCCCC2)cc1` gave Rev-RRE block 4 and Cav3 T inh -3.8*.
`Cc1cccc(-c2nnc(SCc3ccc(C#N)cc3)n2Cc2ccco2)c1` gave CYP2C19 inh 42, Rev-RRE block 4, CYP2C9 inh 35, CYP2C9 act 0.6, CYP2C19 act 0.6 and Cav3 T inh -3.
CC(=O)Nc1cc(C(=O)N2CCCC2)ccc1S(=O)(=O)c1ccc(Cl)cc1 was read as CYP2C19 inh -3, Rev-RRE block 6, CYP2C9 inh 6, CYP2C9 act 0.9, CYP2C19 act 1 and Cav3 T inh 0.21.
Screening Cc1ccc(-c2cc(C(=O)NC3=NCCS3)c3cc(Br)ccc3n2)o1 returned CYP2C19 inh 52*, Rev-RRE block 24, CYP2C9 inh 20, CYP2C9 act 0.8 and CYP2C19 act 0.5.
For O=C(Nc1cccc(NS(=O)(=O)c2ccc(S(=O)(=O)NC3CC3)cc2)c1)c1ccccn1 the results were CYP2C19 inh 99*, Rev-RRE block 3, CYP2C9 inh 97*, CYP2C9 act 0, CYP2C19 act 0 and Cav3 T inh -3.7.
For CC(C)OC(=O)CSc1nnc(-c2cnccn2)n1-c1ccccc1 the results were Rev-RRE block 9 and Cav3 T inh -2.1.
CCCCn1nnnc1NCc1cccs1 was read as CYP2C19 inh 65*, Rev-RRE block 7, CYP2C9 inh 18, CYP2C9 act 0.8, CYP2C19 act 0.4 and Cav3 T inh 1.2.
For C#CCOc1c(Br)cc(/C=N\NC(=O)CN2CCOCC2)cc1OCC the results were CYP2C19 inh 31, Rev-RRE block 8, CYP2C9 inh 59*, CYP2C9 act 0.4, CYP2C19 act 0.7 and Cav3 T inh -0.045.
Screening CC(C)NS(=O)(=O)c1ccc(CCC(=O)NCc2cccnc2)cc1 returned CYP2C19 inh 8, CYP2C9 inh 24, CYP2C9 act 0.8, CYP2C19 act 0.9 and Cav3 T inh -1.9.
COc1ccc(C2NCCC3(O)CCCCC23)c(OC)c1OC (stereo unspecified) was read as CYP2C19 inh 3, Rev-RRE block 0, CYP2C9 inh -6, CYP2C9 act 1.1, CYP2C19 act 1 and Cav3 T inh 0.38.
Screening Cc1cccc2cc(CN(Cc3nnnn3Cc3ccco3)C3CCCC3)c3nnnn3c12 returned CYP2C19 inh 92*, Rev-RRE block 11, CYP2C9 inh 94*, CYP2C9 act 0.1 and CYP2C19 act 0.1.
Screening COc1ccc(CC(NC(C)=O)C(=O)N2CCN(C(=O)Nc3ccc(Cl)cc3)CC2)cc1OC (stereo unspecified) returned CYP2C19 inh 16, Rev-RRE block 5, CYP2C9 inh 30, CYP2C9 act 0.7, CYP2C19 act 0.8 and Cav3 T inh 0.39.
Screening Cc1ccc(Cn2ncc3c(N4CCN(c5ccccc5C)CC4)ncnc32)cc1 returned CYP2C19 inh 60*, Rev-RRE block 10, CYP2C9 inh 74*, CYP2C9 act 0.3, CYP2C19 act 0.4 and Cav3 T inh -5.6*.
`COCOc1ccc(C=O)cc1OCOC` gave Cav3 T inh 0.19.
For Cc1cccc(OCC(=O)OCC(=O)c2c(N)n(C)c(=O)n(C)c2=O)c1 the results were CYP2C19 inh 45, Rev-RRE block 9, CYP2C9 inh 10, CYP2C9 act 0.9, CYP2C19 act 0.6 and Cav3 T inh 0.18.
`COC(=O)c1ccc(Cn2cnc3c(sc4nc(N5CCOCC5)c5c(c43)CCCC5)c2=O)o1` gave CYP2C19 inh 22, CYP2C9 inh 52*, CYP2C9 act 0.5, CYP2C19 act 0.8 and Cav3 T inh -2.1.
`CCOC(=O)C[C@H]1c2cc(C(F)(F)F)ccc2S(=O)(=O)N1Cc1ccccc1` gave Cav3 T inh -0.24.
Cc1cc(C)c2c(-n3cccc3)c(C(=O)NNS(=O)(=O)c3ccccc3)sc2n1 was read as CYP2C19 inh 33, Rev-RRE block 5, CYP2C9 inh 96*, CYP2C9 act 0, CYP2C19 act 0.7 and Cav3 T inh -1.5.
For O=C(NCCN1CCC(Cc2ccccc2)CC1)C1CCCN(S(=O)(=O)c2cnc[nH]2)C1 (stereo unspecified) the results were CYP2C19 inh -6, Rev-RRE block -4, CYP2C9 inh 8, CYP2C9 act 0.9 and CYP2C19 act 1.1.
`COC(=O)c1cn(NC(=O)c2cc(OC)cc(OC)c2)c(=O)c2ccccc12` gave CYP2C19 inh 15, Rev-RRE block 4, CYP2C9 inh 78*, CYP2C9 act 0.2, CYP2C19 act 0.8 and Cav3 T inh 0.26.
For COc1ccc(/C=N\NS(=O)(=O)c2ccc(Cl)cc2)cc1COc1ccccc1[N+](=O)[O-] the results were Rev-RRE block 3.
Screening O=C(/C(=C/O)N=Nc1ccc(Cl)cc1)c1ccncc1 returned CYP2C19 inh 66*, Rev-RRE block -3, CYP2C9 inh 46, CYP2C9 act 0.5, CYP2C19 act 0.3 and Cav3 T inh -1.2.
Cc1ccccc1NC(=O)C1CC(=O)N(c2ccc3c4c(cccc24)CC3)C1 (stereo unspecified) was read as CYP2C19 inh 10, Rev-RRE block 3, CYP2C9 inh 55*, CYP2C9 act 0.4, CYP2C19 act 0.9 and Cav3 T inh -0.47.
For Cc1ccc(C)c(NC(=O)Cn2nc(C)c3ccccc3c2=O)c1 the results were CYP2C19 inh 14, CYP2C9 inh 1, CYP2C9 act 1, CYP2C19 act 0.9 and Cav3 T inh -0.037.
`CC(O)CCc1nc2ccc(C(=O)O)cc2[nH]1` (stereo unspecified) gave CYP2C19 inh -5, Rev-RRE block 7, CYP2C9 inh -8, CYP2C9 act 1.1 and CYP2C19 act 1.1.
`O=C(C(Sc1ccccc1)c1ccccc1)N1CCN(c2ccccc2F)CC1` (stereo unspecified) gave CYP2C19 inh 86*, Rev-RRE block 6, CYP2C9 inh 76*, CYP2C9 act 0.2, CYP2C19 act 0.1 and Cav3 T inh -4*.
`CC(C)c1nnc(NC(=O)CCC(=O)NCc2ccc3c(c2)OCO3)s1` gave CYP2C19 inh 1, Rev-RRE block -1, CYP2C9 inh 12, CYP2C9 act 0.9, CYP2C19 act 1 and Cav3 T inh -0.68.
CCn1c(SCc2nc(-c3ccccc3)no2)nc2ccccc21 was read as CYP2C19 inh 88*, Rev-RRE block 8, CYP2C9 inh -2, CYP2C9 act 1, CYP2C19 act 0.1 and Cav3 T inh -3.4*.
